{"source": "ChEMBL document CHEMBL5030534", "about": "“Discovery of Novel Anti-Breast-Cancer Inhibitors by Synergistically Antagonizing Microtubule Polymerization and Aryl Hydrocarbon Receptor Expression” (J Med Chem, 2021)", "key": {"Tubulin (Homo sapiens) [1]": {"molecular_target": "T1, Tubulin (Homo sapiens) (UniProt P68371+Q9H4B7+P0DPH7+P68366+Q13509+Q71U36+P04350+Q3ZCM7+P07437+P68363+Q9BQE3+Q6PEY2+Q13885+Q9BVA1+Q9BUF5)", "test": "Induction of microtubule depolymerization in human MCF7 cells at 10 uM measured every 5 mins for 60 mins by spectrophotometric method", "assay_type": "cell-based", "procedure,_shortened": "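Purified tubulin at 2 mg/mL in PEM buffer preincubated on ice with compound or DMSO. PEG added to a final 3 mg/mL, then polymerization followed at 37 °C by absorbance at 350 nm every 5 min for 60 min.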"}, "[2]": {"test": "Toxicity in BALB/c nude mouse xenografted with human MCF7 cells assessed as effect on kidney at 0.5 to 1 mg/kg, iv administered every 2 days for 21 days by H and E staining based assay", "assay_type": "organism-based", "conditions": "in vivo, 504 h, dose 0.5-1 mg/kg, time 21 day", "procedure,_shortened": "(§1)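 Nude mice given 6 × 10⁶ MCF-7 cells subcutaneously on right flank; after 7 days randomized, eight per group. iv dosing every 2 days at 0.5 or 1 mg/kg; vehicle 10% DMSO/5% Tween 80/85% saline; paclitaxel 10 mg/kg and CA-4 20 mg/kg references. Body weight every 2 days; killed after 21 days; organs fixed, paraffin-sectioned, H&E stained.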"}, "MCF7 [3]": {"test_system": "MCF7", "test": "Cell migration rate in human MCF7 cells at 2 nM incubated for 24 hrs by inverted fluorescence microscopic method (reference value: 11.51%)", "conditions": "MCF7, 24 h"}, "Tubulin (Homo sapiens) [4]": {"molecular_target": "T1, Tubulin (Homo sapiens)", "test": "Induction of microtubule damage in human MCF7 cells incubated for 48 hrs by DAPI staining based immunofluorescence assay", "assay_type": "cell-based", "conditions": "dose 0.5-4 nM", "procedure,_shortened": "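Blocked with goat serum for 20 min, probed with anti-β-tubulin for 2 h, fluorescent secondary antibody and DAPI nuclear stain, imaged by laser confocal microscopy.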"}, "MCF7 [5]": {"test_system": "MCF7", "test": "Antiproliferative activity against human MCF7 cells assessed as cell growth inhibition at 2 nM in presence of DMBA", "assay_type": "functional, cell-based"}, "MCF-10A": {"test_system": "MCF-10A", "test": "Antiproliferative activity against human MCF-10A cells assessed as reduction in cell viability incubated for 48 hrs by MTT assay", "assay_type": "cell-based", "procedure,_shortened": "(§2)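 Cells seeded at 5 × 10³ per well, incubated overnight, then exposed to a range of compound concentrations for 48 h. MTT added for 4 h, medium replaced with DMSO, absorbance read at 570 nm. MCF-7, L-O2 grown in DMEM; MCF-10A, MCF-7/ADR in RPMI 1640. Three independent runs.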"}, "MCF7 [6]": {"test_system": "MCF7", "test": "Induction of apoptosis in human MCF7 cells assessed as early apoptotic cells at 1 nM measured after 24 hrs by Annexin V-FITC and PI staining based flow cytometry assay (reference value: 0.90%)", "assay_type": "functional"}, "MCF7 [7]": {"test_system": "MCF7", "test": "Induction of apoptosis in human MCF7 cells assessed as late apoptotic cells at 0.5 nM measured after 24 hrs by Annexin V-FITC and PI staining based flow cytometry assay (reference value: 2.06%)", "assay_type": "functional"}, "MCF7 [8]": {"test_system": "MCF7", "test": "Cell cycle arrest in human MCF7 cells assessed as accumulation of cells at G2/M phase at 0.5 to 2 nM measured after 24 hrs by propidium iodide staining based flow cytometric analysis relative to control", "assay_type": "functional", "conditions": "dose 0.5-2 nM", "procedure,_shortened": "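MCF-7 seeded 4 × 10⁵ per well for 24 h, treated with DMSO or 0.5, 1, 2 nM. Fixed in 75% ethanol at −20 °C for 12 h, stained with PI by cell-cycle kit, analysed by flow cytometry. Three runs.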"}, "MCF7 [9]": {"test_system": "MCF7", "test": "Induction of apoptosis in human MCF7 cells assessed as necrotic cells at 2 nM measured after 24 hrs by Annexin V-FITC and PI staining based flow cytometry assay (reference value: 0.9%)", "assay_type": "functional"}, "MCF7 [10]": {"test_system": "MCF7", "test": "Induction of apoptosis in human MCF7 cells assessed as necrotic cells at 2 nM measured after 24 hrs by Annexin V-FITC and PI staining based flow cytometry assay (reference value: 0.28%)", "assay_type": "functional"}, "MCF7 [11]": {"test_system": "MCF7", "test": "Antitumor activity against human MCF7 cells xenografted in BALB/c nude mouse assessed as reduction in tumor microvessel density at 1 mg/kg, iv administered every 2 days and measured after 21 days by immunohistochemistry analysis", "assay_type": "functional, organism-based", "conditions": "time 21.0 day", "procedure,_shortened": "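Same subcutaneous MCF-7 nude-mouse xenografts dosed iv every 2 days for 21 days. Tumors then fixed, paraffin-embedded and sectioned. Apoptotic cells detected by TUNEL fluorescent staining with DNA counterstain; microvessel density measured by anti-CD31 immunohistochemistry.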"}, "MCF7 [12]": {"test_system": "MCF7", "test": "Inhibition of AhR signalling in human MCF7 cells assessed as reduction in AhR level incubated for 24 hrs by Western blot analysis", "assay_type": "functional, cell-based", "conditions": "dose 1-4 nM", "procedure,_shortened": "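MCF-7 cells seeded 4 × 10⁵ per well, grown 24 h, then exposed to DMSO or 1, 2, 4 nM for 24 h; BAY 2416964 served as AhR antagonist reference. Lysates adjusted to 3 mg/mL protein by BCA, resolved on 4−20% SDS-PAGE, immunoblotted; AhR and CYP1A1 bands normalized to GAPDH. Three independent runs.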"}, "[13]": {"test": "Toxicity in BALB/c nude mouse xenografted with human MCF7 cells assessed as effect on heart at 0.5 to 1 mg/kg, iv administered every 2 days for 21 days by H and E staining based assay", "assay_type": "organism-based", "conditions": "in vivo, 504 h, dose 0.5-1 mg/kg, time 21 day", "procedure,_shortened": "as §1"}, "[14]": {"test": "Toxicity in BALB/c nude mouse xenografted with human MCF7 cells assessed as effect on lung at 0.5 to 1 mg/kg, iv administered every 2 days for 21 days by H and E staining based assay", "assay_type": "organism-based", "conditions": "in vivo, 504 h, dose 0.5-1 mg/kg, time 21 day", "procedure,_shortened": "as §1"}, "MCF7 [15]": {"test_system": "MCF7", "test": "Induction of apoptosis in human MCF7 cells assessed as viable cells at 2 nM measured after 24 hrs by Annexin V-FITC and PI staining based flow cytometry assay (reference value: 96.8%)", "assay_type": "functional", "conditions": "read-out: Activity"}, "MCF7 [16]": {"test_system": "MCF7", "test": "Induction of apoptosis in human MCF7 cells assessed as increase in PARP protein expression at 1 to 4 nM", "assay_type": "functional, cell-based", "conditions": "dose 1-4 nM", "procedure,_shortened": "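MCF-7 seeded 4 × 10⁵ per well for 24 h, then DMSO or compound at 1, 2, 4 nM for 24 h. Lysates protein-normalized to 3 mg/mL by BCA, resolved on 4–20% SDS-PAGE and immunoblotted. Bands quantified relative to β-actin (cell-cycle proteins) or GAPDH (apoptosis proteins); n = 3.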"}, "MCF7 [17]": {"test_system": "MCF7", "test": "Induction of apoptosis in human MCF7 cells assessed as early apoptotic cells at 2 nM measured after 24 hrs in presence of DMBA by Annexin V-FITC and PI staining based flow cytometry assay (reference value: 1%)", "assay_type": "functional"}, "MCF7 [18]": {"test_system": "MCF7", "test": "Antiproliferative activity against human MCF7 cells assessed as reduction in cell viability incubated for 48 hrs by MTT assay", "assay_type": "functional, cell-based", "conditions": "MCF7, 48 h", "procedure,_shortened": "as §2"}, "MCF7 [19]": {"test_system": "MCF7", "test": "Induction of apoptosis in human MCF7 cells assessed as necrotic cells at 2 nM measured after 24 hrs in presence of DMBA by Annexin V-FITC and PI staining based flow cytometry assay (reference value: 0.9%)", "assay_type": "functional"}}, "note": "pIC50: −log10 of the molar value. Active and inactive are the calls of the source. The rule behind the calls is not given here.", "data": [{"smiles": "Cc1nc(N(C)c2ccc3c(c2)cc(C)n3C)c2ccccc2n1", "values": [{"measurement": "Activity", "setting": "Tubulin (Homo sapiens) [1]", "result": "Active"}, {"measurement": "Activity", "setting": "[2]", "result": "Non-Toxic"}, {"measurement": "Migration rate at 0.002 µM", "setting": "MCF7 [3]", "result": 3.78, "unit": "%"}, {"measurement": "Activity", "setting": "Tubulin (Homo sapiens) [4]", "result": "Dose-Dependent Effect"}, {"measurement": "Activity", "setting": "MCF7 [5]", "result": "Active"}, {"measurement": "pIC50", "setting": "MCF-10A", "result": 8.03}, {"measurement": "Activity", "setting": "MCF7 [6]", "result": 6.63, "unit": "%"}, {"measurement": "Activity", "setting": "MCF7 [7]", "result": 2.17, "unit": "%"}, {"measurement": "Activity", "setting": "MCF7 [8]", "result": 46.87, "unit": "%"}, {"measurement": "Activity", "setting": "MCF7 [9]", "result": 8.3, "unit": "%"}, {"measurement": "Activity", "setting": "MCF7 [10]", "result": 4.51, "unit": "%"}, {"measurement": "Activity", "setting": "MCF7 [11]", "result": "Active"}, {"measurement": "inhibition", "setting": "MCF7 [12]", "result": "Dose-Dependent Effect"}, {"measurement": "Activity", "setting": "[13]", "result": "Non-Toxic"}, {"measurement": "Activity", "setting": "[14]", "result": "Non-Toxic"}, {"measurement": "viability at 0.002 µM", "setting": "MCF7 [15]", "result": 38.3, "unit": "%"}, {"measurement": "Activity", "setting": "MCF7 [16]", "result": "Active"}, {"measurement": "Activity", "setting": "MCF7 [17]", "result": 5, "unit": "%"}, {"measurement": "pIC50", "setting": "MCF7 [18]", "result": 9.05}, {"measurement": "Activity", "setting": "MCF7 [19]", "result": 5.6, "unit": "%"}]}]}
